The structures appear in SMILES notation. Activity calls are given as the source filed them. The calls are words filed in the database; no cut-off is given here.

In the first data set the test system is Chikungunya virus. Nature of the data set: Antiviral activity against Chikungunya virus 899 infected in African green monkey Vero cells assessed as inhibition of virus-induced cytopathic effect after 6 to 7 days by MTS assay.
Details: not given
It counts as functional, organism-based. Put shortly:
(§1)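 Cell-based CHIKV replication assay in Vero cells. EC50 is the concentration that reduces CHIKV replication by 50%. CC50 is the concentration that reduces natural growth of the host cells by 50%. […]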
Take `CC(=O)O[C@H]1[C@@H](OC(C)=O)C(C)(C)/C=C/[C@@](C)(O)C(=O)[C@@]2(OC(C)=O)C[C@@](C)(OC(C)=O)[C@H](OC(C)=O)[C@@H]2[C@H]2OC(=O)CC[C@@]2(OC(C)=O)[C@@H]1OCC(C)C`: the inhibition entry is “inactive”.
On the same count and under the same terms, the result for `C=C1[C@H](OCC(C)C)[C@@H](OC(C)=O)[C@@H](OC(C)=O)C(C)(C)/C=C/[C@H](C)C(=O)[C@@]2(O)C[C@@](C)(OC(C)=O)[C@H](OC(=O)c3ccccc3)[C@@H]2[C@H]1OCC(C)C` reads “inactive”; that for `C=C1[C@H](OC(=O)c2ccccc2)[C@@H](OC(C)=O)[C@@H](OC(C)=O)C(C)(C)/C=C/[C@H](C)C(=O)[C@@]2(O)C[C@@](C)(OC(C)=O)[C@H](OCC(C)C)[C@@H]2[C@H]1OCC(C)C`, “inactive”.
The same measure, in the same setting: the result for `C=C1[C@H](OC(=O)c2ccccc2)[C@@H](O)[C@@H](OC(C)=O)C(C)(C)/C=C/[C@H](C)C(=O)[C@@]2(O)C[C@@](C)(OC(C)=O)[C@H](O)[C@@H]2[C@H]1OC(=O)c1ccccc1` reads “inactive”; that for `C=C1[C@H](OC(=O)c2ccccc2)[C@@H](OC(C)=O)[C@@H](OC(C)=O)C(C)(C)/C=C/[C@H](C)C(=O)[C@@]2(O)C[C@@](C)(OC(C)=O)[C@H](OC(C)=O)[C@@H]2[C@H]1OCC(C)C`, “inactive”.
The same measure, in the same setting: the result for `C=C1[C@H](OC(=O)c2ccccc2)[C@@H](OC(C)=O)[C@@H](OC(C)=O)C(C)(C)/C=C/[C@H](C)C(=O)[C@@]2(O)C[C@@](C)(OC(C)=O)[C@H](O)[C@@H]2[C@H]1OCC(C)C` reads “inactive”.
With `CC(=O)O[C@H]1[C@@H](OC(C)=O)C(C)(C)/C=C/[C@@](C)(O)C(=O)[C@@]2(O)C[C@@](C)(OC(C)=O)[C@H](OC(C)=O)[C@@H]2[C@H]2OC(=O)CC[C@@]2(OCC(C)C)[C@@H]1OCC(C)C`, the inhibition entry is “inactive”.
Same read-out and setting: the result for `C=C1[C@H](OC(=O)c2ccccc2)[C@@H](OC(C)=O)[C@@H](OC(=O)c2cccnc2)C(C)(C)/C=C/[C@H](C)C(=O)[C@@]2(O)C[C@@](C)(OC(=O)c3cccnc3)[C@H](OC(C)=O)[C@@H]2[C@H]1OC(C)=O` reads “inactive”.
Still for that read-out and setting: then `C=C1[C@H](OC(=O)c2ccccc2)[C@@H](OC(C)=O)[C@@H](OC(C)=O)C(C)(C)/C=C/[C@H](C)C(=O)[C@@]2(O)C[C@H](C)[C@H](OC(C)=O)[C@@H]2[C@H]1OCC(C)C`, with “inactive”.
Same read-out and setting: the result for `CC(=O)O[C@H]1[C@@H](OC(C)=O)C(C)(C)/C=C/[C@H](C)C(=O)[C@@]2(OC(C)=O)C[C@@](C)(OC(C)=O)[C@H](O)[C@@H]2[C@H]2OC(=O)CC[C@@]2(OC(C)=O)[C@@H]1OCC(C)C` reads “inactive”; that for `C=C1[C@H](OCC(C)C)[C@@H](OC(C)=O)[C@@H](OC(=O)c2cccnc2)C(C)(C)/C=C/[C@H](C)C(=O)[C@@]2(OC(C)=O)C[C@@](C)(OC(=O)c3cccnc3)[C@H](OC(C)=O)[C@@H]2[C@H]1OC(C)=O`, “inactive”.
With `C=C1[C@H](OC(=O)c2ccccc2)[C@@H](OC(C)=O)[C@@H](OC(=O)c2cccnc2)C(C)(C)/C=C/[C@H](C)C(=O)[C@@]2(OC(C)=O)C[C@@](C)(OC(=O)c3cccnc3)[C@H](OC(C)=O)[C@@H]2[C@H]1OC(C)=O`, the inhibition result was “inactive”.
In the case of `C=C1[C@H](OCC(C)C)[C@@H](OC(C)=O)[C@@H](OC(C)=O)C(C)(C)/C=C/[C@H](C)C(=O)[C@@]2(O)C[C@@](C)(OC(C)=O)[C@H](OC(=O)COC(=O)c3ccccc3)[C@@H]2[C@H]1OC(C)=O`, the inhibition entry was “inactive”.
Same read-out and setting: the result for `C=C1[C@H](OC(=O)c2ccccc2)[C@@H](OC(C)=O)[C@@H](OC(C)=O)C(C)(C)/C=C/[C@H](C)C(=O)[C@@]2(O)C[C@@](C)(OC(C)=O)[C@H](O)[C@@H]2[C@H]1OC(=O)c1ccccc1` reads “inactive”.
`CC(=O)O[C@H]1[C@@H](OC(C)=O)C(C)(C)/C=C/[C@@](C)(O)C(=O)[C@@]2(O)C[C@@](C)(OC(C)=O)[C@H](OC(C)=O)[C@@H]2[C@H]2OC(=O)CC[C@@]2(OC(C)=O)[C@@H]1OCC(C)C`: the inhibition result was “inactive”.
Still for that read-out and setting: then `C=C1[C@H](OC(=O)c2ccccc2)[C@@H](OC(C)=O)[C@@H](OC(=O)c2cccnc2)C(C)(C)/C=C/[C@H](C)C(=O)[C@@]2(O)C[C@@](C)(OC(=O)c3cccnc3)[C@H](OC(C)=O)[C@@H]2[C@H]1OCC(C)C`, with “inactive”; and `C=C1[C@H](OC(=O)c2ccccc2)[C@@H](OC(C)=O)[C@@H](OC(C)=O)C(C)(C)/C=C/[C@H](C)C(=O)[C@@]2(O)C[C@@](C)(O)[C@H](OC(C)=O)[C@@H]2[C@H]1OCC(C)C`, with “inactive”.
Still for that read-out and setting: then `C=C1[C@H](O)[C@H]2[C@@H](OC(=O)c3ccccc3)[C@](C)(O)C[C@]2(O)C(=O)[C@@H](C)/C=C/C(C)(C)[C@H](OC(C)=O)[C@H](OC(C)=O)[C@H]1OC(=O)c1ccccc1`, with “inactive”.

The data set is the same for the next values; noted with them: Chikungunya virus, 899, Vero.
The EC50 is the midpoint of the concentration-response curve. In the case of `CCCCC/C=C/C=C\C(=O)O[C@@H]1[C@@H](C)[C@]2(O)[C@@H]3C=C(C)C(=O)[C@H]3CC(CO)=C[C@H]2[C@@H]2C(C)(C)[C@]12OC(=O)C(C)C`, the EC50 was 900 nM.
The same measure, in the same setting: the result for `CCC/C=C/C=C\C(=O)O[C@@H]1[C@@H](C)[C@]2(O)[C@@H]3C=C(C)C(=O)[C@H]3CC(CO)=C[C@H]2[C@@H]2C(C)(C)[C@]12OC(=O)C(C)C` reads 600 nM.
On to `CCC/C=C/C=C/C=C\C(=O)O[C@@H]1[C@@H](C)[C@]2(O)[C@@H]3C=C(C)C(=O)[C@H]3CC(CO)=C[C@H]2[C@@H]2C(C)(C)[C@]12OC(=O)C(C)C`, for which the half-maximal effective concentration (EC50) came out at 400 nM.
Same read-out and setting: then `CC/C=C\C/C=C/C=C\C(=O)O[C@@H]1[C@@H](C)[C@]2(O)[C@@H]3C=C(C)C(=O)[C@H]3CC(CO)=C[C@H]2[C@@H]2C(C)(C)[C@]12OC(=O)C(C)C`, with 12600 nM.

Test system in the next data set: not listed separately
Nature of the data set: Selectivity index, ratio of CC50 for African green monkey Vero cells to EC50 for Chikungunya virus 899 infected in African green monkey Vero cells. Particulars: read-out: Selectivity Index. It counts as toxicity. The procedure, abridged: as §1
`CCCCC/C=C/C=C\C(=O)O[C@@H]1[C@@H](C)[C@]2(O)[C@@H]3C=C(C)C(=O)[C@H]3CC(CO)=C[C@H]2[C@@H]2C(C)(C)[C@]12OC(=O)C(C)C`: the selectivity ratio came to 6.
The same measure, in the same setting: the result for `CCC/C=C/C=C\C(=O)O[C@@H]1[C@@H](C)[C@]2(O)[C@@H]3C=C(C)C(=O)[C@H]3CC(CO)=C[C@H]2[C@@H]2C(C)(C)[C@]12OC(=O)C(C)C` reads 41; that for `CCC/C=C/C=C/C=C\C(=O)O[C@@H]1[C@@H](C)[C@]2(O)[C@@H]3C=C(C)C(=O)[C@H]3CC(CO)=C[C@H]2[C@@H]2C(C)(C)[C@]12OC(=O)C(C)C`, 34; that for `CC/C=C\C/C=C/C=C\C(=O)O[C@@H]1[C@@H](C)[C@]2(O)[C@@H]3C=C(C)C(=O)[C@H]3CC(CO)=C[C@H]2[C@@H]2C(C)(C)[C@]12OC(=O)C(C)C`, 4.

Source of the values: ChEMBL document CHEMBL4251674, “Bioactivity-Based Molecular Networking for the Discovery of Drug Leads in Natural Product Bioassay-Guided Fractionation” (J Nat Prod, 2018).
